Source: PubChem
The full list was thinned out, with hits kept by preference.
IDH1 mut inh: blocks human IDH1 R132H reductase activity. O75874. inhibition, % at 10 µM. AID 624101. diaphorase/resazurin fluorescence, 60 min. hit rate 0.18% among 70,000; in the data active = inhibition above about 34%; inconclusive = no clear call, values can overlap the other calls; inactive = below about 11%;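 note: 0% = DMSO and 100% = no enzyme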
T cruzi growth-1: inhibitors of T. cruzi proliferation | T. cruzi beta-gal in NIH3T3, GalScreen luminescence, 90 h | inhibition, % at 8.34 µM | hit rate 5.9% among 77,000 | AID 624255;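 active = mean inhibition above about 93%, with at least 55% of replicates each passing it, limit read from the data, passing the limit was not always enough; inconclusive = only one of those two conditions holds; inactive = neither condition holds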
GASC1 inh: KDM4C (human) demethylase inhibition; GST-KDM4C 2-372, H3K9me3 peptide, LANCE TR-FRET; hit rate 0.15% among 96,000; Q9H3R0; inhibition, % at 12.5 µM;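 active = mean replicate inhibition above about 25%, with at least 55% of replicates also reaching it, limit read from the data, passing the limit was not always enough; inconclusive = only one of those two conditions met; inactive = neither condition met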
Target sequence (Q9H3R0 2-372 limits assumed): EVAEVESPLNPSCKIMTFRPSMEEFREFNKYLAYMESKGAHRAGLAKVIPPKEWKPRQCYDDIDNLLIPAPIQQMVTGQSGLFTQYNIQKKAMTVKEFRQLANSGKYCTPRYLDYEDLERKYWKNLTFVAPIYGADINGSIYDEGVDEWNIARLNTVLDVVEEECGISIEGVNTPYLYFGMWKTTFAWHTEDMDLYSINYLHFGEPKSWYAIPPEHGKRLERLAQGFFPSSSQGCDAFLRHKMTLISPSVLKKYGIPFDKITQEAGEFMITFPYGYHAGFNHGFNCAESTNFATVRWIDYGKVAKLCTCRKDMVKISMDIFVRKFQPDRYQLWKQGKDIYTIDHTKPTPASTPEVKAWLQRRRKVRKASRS
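Compound: one test concentration per compound; Material: GST-GASC-1 enzyme fragment 2-372; Amount: GASC-1 enzyme at 10 nM final in reaction; Also added: H3K9me3 peptide substrate, Fe(II), 2-oxoglutarate; Technique: LANCE TR-FRET; Times: 30 min demethylation and 1 h detection at room temperature.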
T cruzi growth-2: blocks T. cruzi growth in NIH3T3 host cells | T. cruzi beta-gal in NIH3T3, GalScreen luminescence, 90 h | shares compounds with T cruzi growth-1 | inhibition, % at 8.35 µM | hit rate 72% among 5,600;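 active = mean replicate inhibition above about 95% and at least 55% of replicates individually reaching it, limit read from the data; inconclusive = only one of the two criteria is met; inactive = neither criterion is met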
T cruzi growth-3: Trypanosoma cruzi proliferation inhibition | hit rate 21% among 5,600 | T. cruzi beta-gal in NIH3T3, GalScreen luminescence, 90 h | shares compounds with T cruzi growth-1 | inhibition, % at 2.09 µM;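 active = mean inhibition above about 95%, with at least 55% of replicates also reaching it, limit read from the data; inconclusive = meets just one of the two conditions; inactive = meets neither condition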;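 note: plate controls were neutral control median for no effect and positive control median for full effect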
NIH3T3 tox: kills mouse NIH/3T3 fibroblasts | shares compounds with T cruzi growth-1 | cytotoxicity (signal decrease), % at 8.35 µM | hit rate 14% among 5,600 | AID 651742 | NIH/3T3 viability, CellTiter-Glo ATP luminescence, 90 h;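 active = mean signal decrease across replicates above about 35% based on untreated-well scatter, with enough replicates individually passing, limit read from the data; inconclusive = no rule stated though some were filed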;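 note: 0% = median of neutral control wells and 100% = median of positive control wells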
NIH3T3 tox 2: cytotoxicity in mouse NIH/3T3 fibroblasts. shares compounds with T cruzi growth-1. inhibition, % at 24.9 µM. AID 651744. NIH/3T3 viability, CellTiter-Glo ATP luminescence, 90 h. hit rate 56% among 5,600;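 active = mean loss of cell viability signal at or above a set limit, and enough replicates individually reaching it; inconclusive = meets only the mean limit or only the replicate share; inactive = meets neither condition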;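 note: 0% = median of neutral control wells and 100% = median of positive control wells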
* marks the source's active call; other numbers are inactive results; ? = inconclusive; / = not tested or not shown; ! = a repeat was not active.

SMILES	IDH1 mut inh	T cruzi growth-1	GASC1 inh	T cruzi growth-2	T cruzi growth-3	NIH3T3 tox	NIH3T3 tox 2
COc1ccccc1S(=O)(=O)N(C)C[C@@H]1Oc2cc(/C=C/c3ccccc3)ccc2S(=O)(=O)N([C@@H](C)CO)C[C@@H]1C	0	93	-1	/	/	/	/
CC(C)(C)OC(=O)NC/C=N/NC(=O)CCCCCCC(=O)Nc1ccccc1O	0	/	/	/	/	/	/
O=C(O)CCCCCC(=O)N/N=C/c1ccccc1[N+](=O)[O-]	0	/	/	/	/	/	/
CC(C)NC(=O)N1[C@H](CO)[C@@H](c2ccc(C#CC3CCCCC3)cc2)[C@@H]1C#N	/	99*	0	94	105*	-20	105*
COc1ccc(NC(=O)Nc2ccc3c(c2)C(=O)N([C@H](C)CO)C[C@H](C)[C@@H](CN(C)S(=O)(=O)c2ccc(Cl)cc2)OCCCC[C@@H](C)O3)cc1	1	92	-1	/	/	/	/
COCC#Cc1ccc2c(c1)O[C@@H](CN(C)Cc1ccc3c(c1)OCO3)[C@@H](C)CN([C@@H](C)CO)S2(=O)=O	0	/	2	/	/	/	/
CCN(CC(=O)Nc1cccc([N+](=O)[O-])c1)S(=O)(=O)c1ccc(C)cc1	0	/	/	/	/	/	/
C[C@H](CO)N1C[C@H](C)[C@H](CN(C)Cc2ccccc2)Oc2ncc(C#Cc3cccnc3)cc2C1=O	0	101*	-1	70	15	15	33
COc1ccc(CN(C)C[C@@H]2OCCCC[C@@H](C)Oc3ccc(NC(=O)Nc4ccc(F)cc4)cc3C(=O)N([C@H](C)CO)C[C@H]2C)cc1	/	?	1	97*	111*	26	105*
O=C(COc1ccc(C(=O)Nc2cccc(C(F)(F)F)c2)cc1)Nc1ccccc1F	0	/	/	/	/	/	/
O=S(=O)(c1ccccc1)N1CCCCN2[C@@H](CO)[C@@H](c3ccc(-c4ccccc4)cc3)[C@@H]2C1	/	81	1	/	/	/	/
COc1cccc(-c2ccc3c(c2)[C@@H]2[C@@H](CCN2S(=O)(=O)c2ccccc2C)[C@@H](CO)N3)c1	/	62	1	/	/	/	/
C[C@H]1CCCCO[C@H](CN(C)C(=O)CCC(F)(F)F)[C@@H](C)CN([C@@H](C)CO)C(=O)c2cc(NS(=O)(=O)c3ccc(Cl)cc3)ccc2O1	/	75	-1	/	/	/	/
C[C@@H]1CN([C@@H](C)CO)S(=O)(=O)c2ccc(-c3ccccc3)cc2O[C@@H]1CN(C)Cc1ccccc1	-2	121*	0	103*	106*	48*	105*
COc1ccc(S(=O)(=O)N(C)C[C@H]2OCCCC[C@H](C)Oc3ccc(NC(=O)Nc4ccccc4)cc3C(=O)N([C@@H](C)CO)C[C@@H]2C)cc1	4	105*	7	110*	67	18	8
Cc1cccc(-c2ccc([C@@H]3[C@H]4CN(S(=O)(=O)c5cccc(C)c5)CCCCN4[C@H]3CO)cc2)c1	/	110*	0	104*	115*	27	56*
C=Cc1ccc(O[C@@H]2O[C@H](CO)[C@@H](O)[C@H](O)[C@H]2O[C@@H]2O[C@@H](C)[C@H](O)[C@@H](O)[C@H]2O)cc1	0	/	/	/	/	/	/
C[C@H]1CCCCO[C@H](CN(C)S(=O)(=O)c2ccccc2)[C@@H](C)CN([C@@H](C)CO)C(=O)c2cc(NS(=O)(=O)c3ccc(F)cc3)ccc2O1	-2	97*	-2	110*	70	19	9
C[C@@H]1CN([C@@H](C)CO)S(=O)(=O)c2ccc(C3=CCCC3)cc2O[C@@H]1CN(C)C(=O)Cc1ccncc1	/	/	-1	/	/	/	/
CCN1[C@H](C(=O)OC)[C@@H](CO)[C@@H]2Cn3c(ccc(-c4cccc(C(=O)N(C)C)c4)c3=O)[C@@H]21	/	96*	4	-38	-44	-12	-14
C[C@@H]1CN([C@@H](C)CO)S(=O)(=O)c2ccc(C#CCN(C)C)cc2O[C@H]1CN(C)Cc1cccnc1	0	98*	1	108*	103*	14	43*
O=S(=O)(Cc1ccccc1)N1CCCCN2[C@@H](CO)[C@@H](c3ccc(-c4cncnc4)cc3)[C@@H]2C1	/	93	-1	/	/	/	/
Cc1cc(C)c(NC(=O)CSc2nc(O)cc(=O)[nH]2)c(C)c1	0	/	/	/	/	/	/
CC1(C)CC(=O)C2=C(C1)N(CCCN1CCOCC1)C(=O)C2(NC(=O)c1ccccc1)C(F)(F)F (stereo not given)	0	/	/	/	/	/	/
C[C@@H]1CCCCO[C@H](CN(C)Cc2ccc(C(F)(F)F)cc2)[C@H](C)CN([C@@H](C)CO)C(=O)c2cc(NC(=O)C3CCCCC3)ccc2O1	-1	117*	-3	102*	110*	57*	73*
SMILES	IDH1 mut inh	T cruzi growth-1	GASC1 inh	T cruzi growth-2	T cruzi growth-3	NIH3T3 tox	NIH3T3 tox 2
Cc1ccc(S(=O)(=O)N(C)C[C@@H]2Oc3ncc(C#CCC(C)C)cc3C(=O)N([C@H](C)CO)C[C@H]2C)cc1	/	122*!	5	103*	65	5	85*
COc1ccccc1-c1cnc2c(c1)C(=O)N([C@@H](C)CO)C[C@@H](C)[C@@H](CN(C)Cc1cccc(F)c1)O2	0	?	1	82	43	24	52*
O=C(C1CCC1)N1CCCCN2[C@H](CO)[C@@H](c3ccc(C#CC4(O)CCCC4)cc3)[C@@H]2C1	/	58	1	/	/	/	/
C[C@H]1CN([C@@H](C)CO)S(=O)(=O)c2ccc(Br)cc2O[C@@H]1CN(C)S(=O)(=O)c1ccccc1F	/	87	0	/	/	/	/
CCCC#Cc1ccc2c(c1)O[C@@H](CN(C)C(=O)c1ccccc1)[C@@H](C)CN([C@@H](C)CO)S2(=O)=O	0	70	-1	/	/	/	/
N#C[C@@H]1[C@@H](c2ccc(C3=CCCCC3)cc2)[C@H](CO)N1C(=O)c1ccccn1	/	67	1	/	/	/	/
Cc1ccc(S(=O)(=O)N(C)CC(=O)Nc2ccccc2[N+](=O)[O-])cc1	0	/	/	/	/	/	/
CS(=O)(=O)N(CC(=O)Nc1c(F)cccc1F)c1ccc(I)cc1	0	/	/	/	/	/	/
COc1ccccc1C(=O)NC1(C(F)(F)F)C(=O)N(Cc2ccco2)C2=C1C(=O)CC(C)(C)C2 (stereo not given)	0	/	/	/	/	/	/
CN1C(=O)C(c2c[nH]c3ccccc23)=C(c2c[nH]c3ccccc23)C1=O	0	/	/	/	/	/	/
COc1ccc(NC(=O)Nc2ccc3c(c2)[C@@H]2C[C@H](CC(=O)NCc4ccc5c(c4)OCO5)O[C@H](CO)[C@@H]2O3)cc1	0	102*	-1	92	62	2	12
Cc1ccccc1NC(=O)CSc1nc2cc3ccccc3cc2[nH]1	0	/	/	/	/	/	/
C[C@@H]1CN([C@@H](C)CO)C(=O)c2cc(NC(=O)Nc3ccccc3)ccc2O[C@@H](C)CCCCO[C@H]1CN(C)C(=O)Cc1ccccc1	1	25	0	/	/	/	/
